Source: paper PMC4325620 (Memórias do Instituto Oswaldo Cruz, 2014)
Read-outs that look alike come from different tables or passages of the source.

Columns and labels:
[1] = tested on: intracellular amastigotes of Leishmania (Leishmania) amazonensis; type: cell-based, Leishmania (L.) amazonensis (IFLA/BR/1967/PH8); conditions: for reduction of infection index: 72 h; for IC50: Peritoneal macrophage
Outline: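 Resident peritoneal macrophages from 6-week-old female BALB/c mice, 1 x 10^5/well in RPMI-1640 with 10% FCS and gentamicin, 1 h at 37 °C, 5% CO2. Infected with promastigotes (1 x 10^6/well), 4 h at 35 °C. Extract 50-12.5 µg/mL (24, 48, 72 h) or isolated compounds (72 h) at 35 °C. Giemsa staining; 200 cells counted per replicate. Infection index = % infected macrophages × mean amastigotes per macrophage. IC50 by non-linear dose-response regression.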

[2] = tested on: Murine macrophages (J774.A1); assay: Cytotoxicity assay; type: cell-based; conditions: for IC50: Mus musculus, J774.A1, 48 h; for J774.A1 SI (selectivity index): SI = IC50 mammalian cell/IC50 amastigotes (µg/mL)
Outline: (§1)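 Cells exposed 48 h at 37 °C, 5% CO2, to four concentrations (0.25-250 µg/mL) in triplicate. Amphotericin B reference (0.025-25 µg/mL); DMSO vehicle control. SRB read-out: fixation in cold 20% TCA, 30 min at 4 °C; 0.1% SRB in 1% acetic acid, 30 min; dye solubilised in 10 mM Trizma; OD 540 nm. IC50 by non-linear regression. SI = mammalian-cell IC50 / amastigote IC50.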

[3] = tested on: promastigotes of Leishmania donovani; conditions: ref Camacho et al. 2000; cited from earlier work
[4] = tested on: fibroblast cells (NIH/3T3); assay: Cytotoxicity assay; type: cell-based, murine; conditions: for IC50: Mus musculus, NIH3T3, 48 h; for NIH/3T3 SI (selectivity index): SI = IC50 mammalian cell/IC50 amastigotes (µg/mL)
Outline: as §1

[5] = tested on: NO production by L. amazonensis infected cells; assay: Nitric oxide; type: cell-based, BALB/c mice; conditions: for NO production: vs untreated infected cells; for production of nitric oxide (NO): treated infected cells, concentration not given
Outline: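 Supernatants were taken from infected BALB/c peritoneal macrophages treated as in the amastigote assay. Nitrite was quantified against a sodium nitrite standard curve (1-10 µM in RPMI). Results are mean ± SD, compared with untreated infected cells by Student's t test.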

[6] = tested on: axenic amastigotes of Leishmania donovani; conditions: ref Weniger et al. 2006, Kunert et al. 2008; cited from earlier work
[7] = read-out: Intracellular amastigotes IC50
[8] = read-out: Intracellular amastigotes IC50 (µM)

Structure (SMILES) | reduction of infection index ([1]; all concentrations tested, compared to the control) | reduction of infection index ([1]; highest concentration (3 µg/mL)) [%] | IC50 [1, 7] [µg/mL] | IC50 [1, 8] [µM] | IC50 ([2]; read-out: J774.A1 IC50) [µg/mL] | IC50 ([2]; read-out: J774.A1 IC50 (µM)) [µM] | J774.A1 SI (selectivity index) [2] | activity on promastigotes [3] | IC50 ([4]; read-out: NIH/3T3 IC50) [µg/mL] | IC50 ([4]; read-out: NIH/3T3 IC50 (µM)) [µM] | NIH/3T3 SI (selectivity index) [4] | NO production ([5]; 0.75 µg/mL, 72 h, p < 0.01) | NO production ([5]; 1.5 µg/mL, 72 h, p < 0.05) | production of nitric oxide (NO) [5] | activity on axenic amastigotes [6] | reduction of infection index ([1]; 12.5 µg/mL) [%] | NO release ([5]; highest concentration tested, 72 h)
O=c1cc(-c2ccc(O)c(-c3c(O)cc(O)c4c(=O)cc(-c5ccc(O)cc5)oc34)c2)oc2cc(O)cc(O)c12 [Amentoflavone, amentoflavone] | greater than 90.6% | ~100 | 0.1 | 0.2 | 3 | 5.5 | 30 | poor activity | 2.2 | 4 | 22 | significantly lower | significantly lower | lower | not active |  | 
C[C@@H]1[C@H](O)[C@@H](C)/C=C/C=C/C=C/C=C/C=C/C=C/C=C/[C@H](O[C@@H]2O[C@H](C)[C@@H](O)[C@H](N)[C@@H]2O)C[C@@H]2O[C@](O)(C[C@@H](O)C[C@@H](O)[C@H](O)CC[C@@H](O)C[C@@H](O)CC(=O)O[C@H]1C)C[C@H](O)[C@H]2C(=O)O [Amphotericin B, reference compound] |  |  | 0.03 | 0.035 | 4.3 | 4.7 | 143.3 |  | 2.2 | 2.2 | 73 |  |  |  |  |  | 
O=c1cc(-c2ccc(O)c(-c3c(O)cc4oc(-c5ccc(O)cc5)cc(=O)c4c3O)c2)oc2cc(O)cc(O)c12 [Robustaflavone, robustaflavone] |  |  | 2.8 | 5.3 | 3.1 | 5.7 | 1.1 |  | 25.5 | 47.4 | 9.1 |  |  | higher |  | 90.8 | increased
